The text below walks through data of article PMC3306175 (Journal of Immunology (Baltimore, Md. : 1950), 2009).

pIC50: −log10 of the molar value. Peptide text beside a SMILES is read from it.

As a reminder, the pIC50 is the IC50 on a negative log10 scale, so that one unit is a factor of ten.

For test [1], the system named is gliadin-reactive intestinal T cell lines (iTCLs) from HLA-DQ2+ celiac patients. The test can be described thus: IFN-γ production. Type of test: cell-based, human. The following applies: for Hierarchical clustering by intensity of IFN-γ responses (OD peptide / OD medium): 14 patients, Cluster 3.0, Pearson correlation; for IFN-γ response (in words): peptide 30 μg/ml; for Number of patients whose iTCL recognized the peptide (positive IFN-γ response) / Percentage of patients recognizing the peptide: 14 adult HLA-DQ2+ CD patients, positive = IFN-γ at least twice medium alone; for Potency in eliciting T cell responses relative to 33-mer: polyclonal iTCLs or peptide-specific TCCs. In a few lines:
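iTCLs grown from collagenase-digested jejunal explants in X-Vivo15 with 5% AB serum, stimulated with irradiated PBMC, TG2-deamidated PT-gliadin (50 μg/ml) and IL-15 (10 ng/ml). T cells (3 × 10^4) were incubated with autologous EBV-B cells (6 × 10^4) and TG2-treated peptides (30 μg/ml; 37°C, 4 h, pH 6.8). IFN-γ was measured by ELISA at 48 h. Positive response: ≥2× medium. OD ratios were row/column-normalised, then clustered. Duplicates, ≥3 experiments.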

Test [2] deals with DQ2-α-I/III- or DQ2-α-II-specific intestinal T cells. In words: Dose-response assays with peptide-pulsed irradiated APCs on iTCLs and TCCs. Type of test: cell-based, human. In a few lines:
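Autologous B-LCL APCs, irradiated, pulsed overnight at 37°C with 10-fold increasing doses of peptide. Peptide deamidated beforehand with TG2 (1:1 enzyme/substrate, 4 h, 37°C, Tris-HCl pH 6.8 with CaCl2, NaCl, DTT). APCs washed before adding T cells (3 × 10^4 iTCL or 1 × 10^4 TCC). IFN-γ ELISA on 48 h supernatants. Mean of duplicates; three separate experiments.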

For test [3], the system named is DQ2-α-I/III-specific T cell clones from patient CD230204. The test can be described thus: IFN-γ and proliferative responses of 17-mer-specific intestinal T cell clones. Type of test: cell-based, human. The conditions noted are these: TCCs from patient CD230204; peptide 30 μg/ml (8–19 μM). In a few lines: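 T cell clones were derived from the patient's intestinal T cell line by limiting dilution with irradiated allogeneic PBMC, B-LCL and PHA. Peptides were deamidated with TG2 (1:1, 4 h, 37°C, Tris-HCl pH 6.8, CaCl2, NaCl, DTT). Each clone (1 × 10^4) was cultured with autologous B-LCL. IFN-γ ELISA on 48 h supernatants; proliferation by [3H]thymidine added for a further 16 h. Duplicates.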

Test [4] relates to iTCLs from patient CD041051. In words: HLA restriction with anti-HLA-DR and anti-HLA-DQ blocking mAbs. The following applies: peptide 15 μM; anti-HLA-DR and anti-HLA-DQ mAbs 10 μg/ml. Type of test: cell-based, human. In short, it runs like this: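 Intestinal T cell lines came from collagenase-digested mucosal explants, expanded with irradiated PBMC, TG2-deamidated peptic-tryptic gliadin (50 μg/ml) and IL-15. For the assay, B-LCL APCs were preincubated 10 min with anti-HLA-DR (clone L243) or anti-HLA-DQ (clone SPV-L3) before peptide. T cells were then added. IFN-γ was measured by ELISA in 48 h supernatants. Duplicate wells, at least three independent experiments.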

In test [5] the target is purified HLA-DQ2 molecules (Homo sapiens, UniProt P01909+P01920). The test can be described thus: HLA-DQ2 binding assay. The following applies: read-out: IC50 of binding to purified HLA-DQ2; TG2-deamidated peptides; inhibition of 0.1–1 nM 125I-radiolabeled probe peptide binding to purified HLA-DQ2 (5–500 nM), 48 h in PBS; three or more independent assays.
Sequence of purified HLA-DQ2 molecules (P01920 33-261, other chains not shown): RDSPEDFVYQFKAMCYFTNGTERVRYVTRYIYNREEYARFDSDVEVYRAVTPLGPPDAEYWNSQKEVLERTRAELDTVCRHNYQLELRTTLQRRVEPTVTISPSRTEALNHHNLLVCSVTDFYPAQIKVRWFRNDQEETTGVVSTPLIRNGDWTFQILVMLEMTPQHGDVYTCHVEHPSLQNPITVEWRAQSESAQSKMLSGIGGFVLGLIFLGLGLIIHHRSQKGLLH

PQPQPFPPQLPYPQPQS [AG12]: in test [1], the “Hierarchical clustering by intensity of IFN-γ responses (OD peptide / OD medium)” value is “low intensity of IFN-γ responses”. Further, the “IFN-γ response (in words)” value in test [1] (iTCL of patient CD090401) is recorded as “recognized”.
As for SHIPGLERPSQQQPLPPQQTL [Glt(19–39)], the “Number of patients whose iTCL recognized the peptide (positive IFN-γ response)” value (“Number” below) in test [1] is given as “no intestinal T cell response”.
The same measure, in the same setting: as for PFRPQQPYPQPQPQY [Glia-20], the entry is “no responses”.
Take PQQPQQSFPQQQQPA [DQ2-γ-I]: in test [1], the “Number” value turned out to be 5 patients and the “Hierarchical clustering by intensity of IFN-γ responses (OD peptide / OD medium)” value is “low intensity of IFN-γ responses”. Further, the “IFN-γ response (in words)” value in test [1] (iTCL of patient CD230204) was “weakly”.
On to PFPQQPQQPYPQQPQ [DQ2-γ-III], for which the “Hierarchical clustering by intensity of IFN-γ responses (OD peptide / OD medium)” value in test [1] is on record as “low intensity of IFN-γ responses”. The “IFN-γ response (in words)” value in test [1] (iTCL of patient CD061204) was “recognizing”; in test [1] (iTCL of patient CD090401), “recognized”.
On to `CC(C)C[C@H](NC(=O)[C@H](CCC(=O)O)NC(=O)[C@@H]1CCCN1C(=O)[C@H](CCC(N)=O)NC(=O)[C@@H]1CCCN1C(=O)[C@H](Cc1ccc(O)cc1)NC(=O)[C@@H]1CCCN1C(=O)[C@H](CCC(N)=O)NC(=O)[C@@H]1CCCN1C(=O)[C@@H](N)CCC(N)=O)C(=O)N1CCC[C@H]1C(=O)N[C@@H](Cc1ccc(O)cc1)C(=O)N1CCC[C@H]1C(=O)N[C@@H](CCC(N)=O)C(=O)N1CCC[C@H]1C(=O)N[C@@H](CCC(N)=O)C(=O)N1CCC[C@H]1C(=O)N[C@@H](Cc1ccccc1)C(=O)O` [18-mer] (H-QPQPYPQPELPYPQPQPF-OH), for which the “Hierarchical clustering by intensity of IFN-γ responses (OD peptide / OD medium)” value in test [1] is “strongest and more consistent responses”. Further, in test [1] (iTCL of patient CD090401), the “IFN-γ response (in words)” value was “very high levels of IFN-γ”.
QPQQPFPQPQQPFPWQP [DQ2-ω-1]: in test [2] (iTCLs from patient CD041051), the “IFN-γ production at 10-fold increased concentrations of peptide” value was “retained stimulatory activity even at low concentrations”. Moreover, in test [3], the “IFN-γ production and proliferation of 17-mer-specific T cell clones” value (from here on “IFN-γ production and proliferation”) is reported as “no cross-reactivity occurred”. Moreover, in test [1], the “Number” value is recorded as “five”; the “Percentage of patients recognizing the peptide” value stood at 35%; the “Hierarchical clustering by intensity of IFN-γ responses (OD peptide / OD medium)” value was “strongest and more consistent responses”. Moreover, in test [1] (iTCL of patient CD041051), the “IFN-γ response (in words)” value was “very high”. The “IFN-γ response (in words)” value in test [1] (iTCL of patient CD090401) is on record as “intermediate IFN-γ levels”. Further, in test [1] (iTCL of patient CD130406), the “IFN-γ response (in words)” value is on record as “responded”. Further, in test [4], the “HLA restriction of recognition” value is “restricted by HLA-DQ2”.
For the compound QLQPFPQPQLPYPQPQP [17-mer], in test [3], the “IFN-γ production and proliferation” value was “produced high levels of IFN-γ and proliferated”. For the same compound, in test [1], the “Hierarchical clustering by intensity of IFN-γ responses (OD peptide / OD medium)” value was “strongest and more consistent responses”; the “Potency in eliciting T cell responses relative to 33-mer” value is listed as “as potent as 33-mer”. Also, in test [1] (iTCL of patient CD090401), the “IFN-γ response (in words)” value is “very high levels of IFN-γ”.
Turning to PQLPQFLQPQPYPQPQLPYPQPQPF [25-mer], in test [1], the “Hierarchical clustering by intensity of IFN-γ responses (OD peptide / OD medium)” value was “strongest and more consistent responses”; the “Potency in eliciting T cell responses relative to 33-mer” value was “as potent as 33-mer”.
Take QIPQQQQIPQQPQQF [Glu-5]: the “IFN-γ response (in words)” value in test [1] (iTCL of patient CD090401) is listed as “weak IFN-γ response”.
As to QQPPFSQQQQSPFSQ [Glt-156], the “Number” value in test [1] is “no intestinal T cell response”.
GQGIIQPQQPAQLIR [DQ2-γ-II]: in test [1], the “Hierarchical clustering by intensity of IFN-γ responses (OD peptide / OD medium)” value is given as “low intensity of IFN-γ responses”. In addition, the “IFN-γ response (in words)” value in test [1] (iTCL of patient CD061204) is on record as “recognizing”.
As to PQPQPFLPQLPYPQPQS [AG11], the “Hierarchical clustering by intensity of IFN-γ responses (OD peptide / OD medium)” value in test [1] was “strongest and more consistent responses”.
As for `CC(C)C[C@H](NC(=O)[C@H](CCC(N)=O)NC(=O)[C@@H](N)CC(C)C)C(=O)N[C@@H](CCC(N)=O)C(=O)N1CCC[C@H]1C(=O)N[C@@H](Cc1ccccc1)C(=O)N1CCC[C@H]1C(=O)N[C@@H](CCC(N)=O)C(=O)N1CCC[C@H]1C(=O)N[C@@H](CCC(=O)O)C(=O)N[C@@H](CC(C)C)C(=O)N1CCC[C@H]1C(=O)N[C@@H](Cc1ccc(O)cc1)C(=O)O` [13-mer] (H-LQLQPFPQPELPY-OH), in test [2] (iTCLs from CD041051, APCs pulsed overnight with 10-fold increasing doses of TG2-deamidated peptide), the “Potency in activating DQ2-α-II-specific iTCLs (dose-response)” value was “weak stimulatory capacity and only at very high concentration (10 μM)”. Moreover, in test [1], the “Number” value was “five”; the “Hierarchical clustering by intensity of IFN-γ responses (OD peptide / OD medium)” value was “strongest and more consistent responses”. Also, the “IFN-γ response (in words)” value in test [1] (iTCL of patient CD041051) is reported as “weak IFN-γ production”. Besides, in test [1] (iTCL of patient CD090401), the “IFN-γ response (in words)” value is reported as “very high levels of IFN-γ”.
Turning to `CC(C)C[C@H](NC(=O)[C@H](CCC(N)=O)NC(=O)[C@@H](N)CC(C)C)C(=O)N[C@@H](CCC(N)=O)C(=O)N1CCC[C@H]1C(=O)N[C@@H](Cc1ccccc1)C(=O)N1CCC[C@H]1C(=O)N[C@@H](CCC(N)=O)C(=O)N1CCC[C@H]1C(=O)N[C@@H](CCC(N)=O)C(=O)N[C@@H](CC(C)C)C(=O)N1CCC[C@H]1C(=O)N[C@@H](Cc1ccc(O)cc1)C(=O)N1CCC[C@H]1C(=O)N[C@@H](CCC(N)=O)C(=O)N1CCC[C@H]1C(=O)N[C@@H](CCC(N)=O)C(=O)N[C@@H](CC(C)C)C(=O)N1CCC[C@H]1C(=O)N[C@@H](Cc1ccc(O)cc1)C(=O)N1CCC[C@H]1C(=O)N[C@@H](CCC(N)=O)C(=O)N1CCC[C@H]1C(=O)N[C@@H](CCC(N)=O)C(=O)N[C@@H](CC(C)C)C(=O)N1CCC[C@H]1C(=O)N[C@@H](Cc1ccc(O)cc1)C(=O)N1CCC[C@H]1C(=O)N[C@@H](CCC(N)=O)C(=O)N1CCC[C@H]1C(=O)N[C@@H](CCC(N)=O)C(=O)N1CCC[C@H]1C(=O)N[C@@H](Cc1ccccc1)C(=O)O` [33-mer] (H-LQLQPFPQPQLPYPQPQLPYPQPQLPYPQPQPF-OH; N-terminus and C-terminus assumed), the pIC50 in test [5] was 7.36. For the same compound, the “IFN-γ production and proliferation” value in test [3] is recorded as “vigorously reacted”. In addition, in test [1], the “Number” value is on record as 7 patients; the “Percentage of patients recognizing the peptide” value is on record as 50%; the “Hierarchical clustering by intensity of IFN-γ responses (OD peptide / OD medium)” value was “strongest and more consistent responses”. Further, the “IFN-γ response (in words)” value in test [1] (iTCL of patient CD041051) is “high response”. Further, the “IFN-γ response (in words)” value in test [1] (iTCL of patient CD090401) is on record as “intermediate IFN-γ levels”.
With LQPQQPFPQQPQQPYPQQPQ [DQ2-γ-V], the “Hierarchical clustering by intensity of IFN-γ responses (OD peptide / OD medium)” value in test [1] is on record as “low intensity of IFN-γ responses”. Also, the “IFN-γ response (in words)” value in test [1] (iTCL of patient CD230204) is reported as “weakly”.
QLQPFPQPTLPYPQPQS [T65]: in test [1], the “Number” value is “four”; the “Hierarchical clustering by intensity of IFN-γ responses (OD peptide / OD medium)” value was “strongest and more consistent responses”. In addition, the “IFN-γ response (in words)” value in test [1] (iTCL of patient CD090401) was “recognized”.
